Hits are enriched below; roughly 4.1% of the tested compounds scored in any of these assays.
KCC2 mod – KCC2 (human) Cl- transport modulation; Q9H2X9; KCC2 cells, thallium flux FluoZin-2 fluorescence; B-score of Tl+ flux slope (higher = more flux/activation; lower = inhibition) at 10 µM; 2.2% of 190,000 active; AID 1456;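 active = thallium flux slope and its plate-corrected score both differing from the plate sample mean at a set confidence after two filtering rounds, in either direction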;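 note: slope of fluorescence scaled to starting intensity during 10 to 20 s after thallium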
KCNK9 block – human KCNK9 channel inhibition | AID 488922 | B-score at 10 µM | 1.2% of 310,000 active | HEK293 KCNK9, FluxOR thallium flux fluorescence; hits give low values;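 active = ratio B-score over 3 SD below the library mean, with starting fluorescence within 5 SD of its mean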;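 note: negative B-score means less thallium flux so channel inhibition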
Target sequence (Q9NPC2 whole entry, looked up): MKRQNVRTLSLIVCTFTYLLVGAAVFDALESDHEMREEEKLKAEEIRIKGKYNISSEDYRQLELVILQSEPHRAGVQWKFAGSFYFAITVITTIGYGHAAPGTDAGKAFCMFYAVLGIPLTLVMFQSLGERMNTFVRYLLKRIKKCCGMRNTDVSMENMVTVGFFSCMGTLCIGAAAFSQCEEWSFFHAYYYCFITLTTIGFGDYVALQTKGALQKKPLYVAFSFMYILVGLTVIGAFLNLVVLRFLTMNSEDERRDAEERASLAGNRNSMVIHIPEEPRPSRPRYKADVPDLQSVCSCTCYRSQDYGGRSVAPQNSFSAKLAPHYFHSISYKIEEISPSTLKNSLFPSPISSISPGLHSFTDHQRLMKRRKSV
KCNQ1 block – human KCNQ1 channel inhibition. CHO-K1 KCNQ1, FluxOR thallium flux fluorescence; hits give high values. B-score at 10 µM. 1.3% of 310,000 active. AID 2642;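 active = compounds whose thallium flux B-score, printed positive for inhibition, exceeds three library SD while starting fluorescence stays within three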;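 note: channel opened by potassium depolarization with thallium stimulus after 20 min compound exposure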
KCNK3 block – human KCNK3 channel inhibition, primary screen; B-score at 10 µM; O14649; 0.84% of 340,000 active; CHO-KCNK3 thallium flux, FluxOR fluorescence; hits give low values;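 active = B-score under library mean minus 4 SD, starting fluorescence ratio at most library mean plus 5 SD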;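 note: more negative B-score means stronger inhibition of thallium flux through KCNK3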
hERG protect – hERG (human) protection from proarrhythmic block | activation (rescue from dofetilide block), less the hit threshold, % at 10 µM | Q12809 | 0.51% of 310,000 active | CHO-hERG, FluxOR thallium flux, dofetilide IC70 present;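 active = activation above the mean of controls blocked by dofetilide plus 5 SD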;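 note: thallium influx through hERG after potassium depolarization seen as dye fluorescence rise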
KCNQ1 pot – potentiates or activates the human KCNQ1 potassium channel; CHO-K1 KCNQ1, thallium flux FluxOR fluorescence; hits give high values; P51787; B-score at 10 µM; 0.35% of 310,000 active;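 active = fluorescence ratio B-score, a plate-corrected score, at least three library SD, with initial intensity B-score within 5 SD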
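Medium – assay buffer, equal DMSO in all wells · Material – CHO-K1 cell line with stable KCNQ1 potassium channel expression · Signal – kinetic FluxOR thallium fluorescence, 10-s 1-Hz baseline, 110-s post-stimulus read · Compound – single concentration per compound, DMSO matched to controls · Schedule – 37 °C overnight plating, 90-min dark dye load, 20-min compound pretreatment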
KCNQ1 block val – human KCNQ1 channel inhibition, validation assay | inhibition, % at 10 µM | AID 588353 | KCNQ1 cell line, FluxOR thallium flux fluorescence | shares compounds with KCNQ1 block | 93% of 1,600 active;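 active = primary screen active, with duplicate mean exceeding buffer control mean plus 3 SD of buffer wells, cut at about 28% in these data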;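 note: 0% = buffer control ratio and 100% = XE991 inhibitor control ratio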
CHO KCNQ1 ctr – activity in parental CHO cells lacking KCNQ1; shares compounds with KCNQ1 block; parental CHO-K1, FluxOR thallium flux fluorescence ratio; hits give low values; zero means no signal rise above baseline; fluorescence ratio (Tl flux) at 10 µM; 21% of 1,600 active;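 active = mean of duplicate thallium-flux fluorescence ratios in parental host cells more than 5 SD below the buffer control mean, cut at about 0.38 in these data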;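 note: ratio is peak minus minimum fluorescence divided by baseline fluorescence; actives read low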
KCNQ1 APC inh – blocks human KCNQ1 current in automated patch clamp; 20% of 490 active; AID 624120; shares compounds with KCNQ1 block; KCNQ1-CHO cells; calls only at 10 µM;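 active = KCNQ1 current drop exceeding 3 SD of negative control wells, seen in both duplicate runs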;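 note: steady state current during a 2 s step from -80 to +40 mV; negative values mean current inhibition and positive values mean potentiation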
KCNQ2 inh – rat KCNQ2 inhibition in KCNQ1 inhibitor specificity screen | shares compounds with KCNQ1 block | KCNQ2 cells, FluxOR thallium flux fluorescence | inhibition, % at 10 µM | 71% of 1,600 active | AID 651746;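 active = mean percent inhibition of the KCNQ2 thallium signal more than 5 SD above the buffer-only control wells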;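 note: KCNQ2 expressed in CHO cells; 0% = buffer control wells and 100% = XE-991 inhibitor control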
KCNQ1-KCNE1 inh – KCNQ1 inhibitor that also blocks human KCNQ1/KCNE1 channel; shares compounds with KCNQ1 block; KCNQ1/KCNE1 cells, FluxOR thallium flux fluorescence; inhibition, % at 10 µM; 77% of 1,600 active; AID 652147;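 active = mean percent inhibition of duplicate wells above the buffer-only control mean plus 3 SD of those controls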;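 note: 0% = buffer only wells and 100% = XE-991 inhibitor control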
* hit, by the source's call; i = inactive; . = no result shown; + = active, no number.

SMILES	KCC2 mod	KCNK9 block	KCNQ1 block	KCNK3 block	hERG protect	KCNQ1 pot	KCNQ1 block val	CHO KCNQ1 ctr	KCNQ2 inh	KCNQ1-KCNE1 inh	others
CCC(C)Nc1nc(OC(C(F)(F)F)C(F)(F)F)nc(OC(C(F)(F)F)C(F)(F)F)n1 (configuration not stated)	-0.98	i	7*	i	-5.3	i	92.0*	0.404	102.3%*	89.5%*
CCSCCc1nnc(NC(=O)Nc2cccc(C(F)(F)F)c2)s1	1.7	i	9*	i	-14.9	i	64.5*	0.502	i	i
Cc1sc(NC(=O)c2sc3nc4c(C)cccc4cc3c2N)c(C#N)c1C	0.541	i	9*	i	-9.8	i	54.0*	0.444	i	87.0%*
Cc1cccc(OCCC(=O)Nc2ccc(F)c(F)c2)c1	-0.649	i	8*	i	7.8*	i	28.5*	0.543	74.3%*	i
S=C(NCc1ccccc1)Nc1ccc(Oc2ccccc2)cc1	.	i	7*	i	-3.7	i	94.5*	0.434	73.7%*	49.0%*	KCNQ1 APC inh=i
COc1ccccc1-c1cn[nH]c1-c1ccc(OCc2ccccc2)cc1O	1.08	i	i	i	-11.0	i	.	.	.	.
Clc1ccc2[nH]c3c(NCC4CCCO4)ncnc3c2c1 (configuration not stated)	2.49	i	8*	.	-29.1	i	106.0*	0.487	89.7%*	i	KCNQ1 APC inh=+
COc1ccc([C@H]2CC(=O)C=C(c3ccc(CNC(=O)OC(C)(C)C)cc3)C2)cc1	.	.	.	i	.	.	.	.	.	.
O=C(N/C=C/c1ccccc1)Nc1ccc(Cl)cc1	-1.12	i	7*	i	-5.0	i	61.5*	0.479	64.3%*	i
CC12CC3(C)CC(C)(C1)CC(C(=O)NC(=S)N1CCOCC1)(C2)C3	9.39*	i	8*	i	-7.0	i	53.0*	0.452	i	44.0%*
CCCN(CC(=O)Nc1ccccc1OC)C(=O)c1ccc2[nH]c3c(c2c1)CC(C)CC3 (configuration not stated)	.	.	.	i	.	.	.	.	.	.
Cc1cc(C(C)(C)C)ccc1OCCCCN1CCCC1	0.324	i	i	i	-8.4	i	.	.	.	.
O=C(C1COc2ccccc2O1)N1CCN(Cc2ccc(Br)cc2F)CC1 (configuration not stated)	.	i	8*	i	-7.5	i	60.5*	0.479	107.7%*	80.0%*
O=C(Nc1ccccc1)Nc1ccccc1NS(=O)(=O)c1cccs1	-0.485	i	10*	i	-21.2	i	64.0*	0.511	63.7%*	i
Cc1nccc(-c2cccc(NC(=O)Nc3ccc(Cl)cc3)c2)n1	-0.201	i	8*	i	-9.4	i	92.5*	0.517	67.0%*	72.5%*	KCNQ1 APC inh=i
Cc1nc(CCNC(=O)C2CCC(=O)N(Cc3cccc(F)c3)C2)sc1C (configuration not stated)	.	i	i	i	-3.6	i	.	.	.	.
FC(F)(F)Sc1ccc(NC(=S)NCc2ccccc2)cc1	0.654	i	7*	i	-10.1	i	77.5*	0.508	i	i
O=C(c1ccco1)N(CC1CCCO1)c1nc(-c2ccccc2)cs1 (configuration not stated)	-1.84	i	i	i	-9.9	i	.	.	.	.
COc1ccc(NC(=O)C2CCCN(S(=O)(=O)c3cccc4nonc34)C2)cc1OC (configuration not stated)	-0.406	i	i	i	-3.3	i	.	.	.	.
Cc1ccc(S(=O)(=O)Nc2ccccc2CNc2ccc(Br)cn2)cc1	0.219	-7.56*	7*	i	-19.8	i	109.0*	0.373*	103.0%*	151.5%*
Cc1ccc(NC(=O)Nc2ccc(F)c(Cl)c2)cc1	0.0346	i	8*	i	-15.4	i	78.0*	0.519	i	43.5%*
O=C(N/N=C/c1ccccn1)c1ccc(Cl)c(Cl)c1	.	i	i	i	-10.2	i	.	.	.	.
CCCCNC(=O)COC(=O)c1cc(C)nc2ccccc12	1.02	i	i	i	-9.0	i	.	.	.	.
CCc1ccccc1N1CCN(S(=O)(=O)c2cc(OC)ccc2OC)CC1	-1.25	i	6*	i	-15.2	i	106.0*	0.43	94.7%*	142.0%*	KCNQ1 APC inh=+
S=C(NCCSCc1ccccc1Cl)Nc1ccccc1	.	i	10*	i	-9.8	i	106.5*	0.433	87.3%*	58.0%*	KCNQ1 APC inh=i
SMILES	KCC2 mod	KCNK9 block	KCNQ1 block	KCNK3 block	hERG protect	KCNQ1 pot	KCNQ1 block val	CHO KCNQ1 ctr	KCNQ2 inh	KCNQ1-KCNE1 inh	others
O=C1c2ccc(Br)cc2C(=O)N1c1ccc(Cc2ccncc2)cc1	.	i	15*	i	-9.9	i	140.0*	0.497	99.3%*	127.5%*	KCNQ1 APC inh=i
O=C(CNC(=O)c1ccccc1F)NC1=NCCS1	.	i	i	i	-6.0	i	.	.	.	.
Cc1c(Cl)cccc1NC(=S)NC1CCN(Cc2ccccc2)CC1	-1.76	i	i	i	-9.5	i	.	.	.	.
COc1cc2cc(C(=O)N3CCC(Cc4ccccc4)CC3)[nH]c2cc1OC	.	i	i	i	-0.1	i	.	.	.	.
CC(=O)c1c(C)n(CC(=O)NCc2ccco2)c2ccccc12	-0.278	i	10*	i	-13.9	i	33.0*	0.538	i	50.0%*
Cc1ccc(NC2CCCN(C(=O)c3cn4cc(Cl)ccc4n3)C2)cc1C (configuration not stated)	.	i	i	i	-7.9	i	.	.	.	.
O=C(Nc1ccc2c(c1)OCO2)c1c[nH]c(=O)n(-c2ccc(F)cc2)c1=O	.	i	i	i	-8.9	i	.	.	.	.
CN(C(=O)c1cccc(NC(=O)Cc2ccc(NC(=O)C3CCCN(C(=O)C4CC4)C3)cc2)c1)C1CCC1 (configuration not stated)	.	.	.	i	.	.	.	.	.	.
Cc1ccc(CNCC(O)(c2ccccc2)c2ccc(Cl)cc2)cc1 (configuration not stated)	0.489	i	6*	i	-33.7	i	116.0*	0.424	92.3%*	42.0%*	KCNQ1 APC inh=i
CCOCCn1c(CN2CCCCC2)nc2c1c(=O)n(C)c(=O)n2C	.	i	i	i	-4.3	i	.	.	.	.
